# In ChEMBL document CHEMBL1123956, “Nitrosoureido nucleosides as potential inhibitors of nucleotide biosynthesis” (J Med Chem, 1988):
# Values joined by “and” are separate entries in the source; they are usually repeats but may differ in a detail not shown here. Equal entries are not always repeated.
# What was measured:
# HEp-2 = experiment: Inhibition of colony formation of H.Ep-2 cells; type: functional, cell-based; details: Homo sapiens, read-out: I50
# Summary of the method: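 H.Ep.-2 cells exposed to drug over a 12-day period. Colony formation was scored against untreated controls, and I50 was taken as the concentration giving 50% inhibition.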
# Mus musculus = experiment: Percent increase in life span of p388 leukemia induced mice was determined at a dose of 200 mg/kg upon ip administration on days 1-5; type: functional; details: route intraperitoneal
# Summary of the method: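 Mice implanted with 10⁶ P388 leukemia cells were dosed intraperitoneally once daily on days 1-5 after implant. Activity is expressed as % increase in life span, and 30-day survivors were recorded.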
# L1210 [1] = experiment: Inhibition of proliferation of L1210 cells; type: functional, cell-based; details: Mus musculus, read-out: I50
# Summary of the method: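 L1210 cells in suspension culture with drug for 48 h. I50 was the concentration giving 50% inhibition of proliferation relative to controls.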
# [2] = (§1) Half life was measured at pH 7; type: ADME
# Summary of the method: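 Stability in pH 7 buffer, followed by HPLC; reported as half-life. The method is taken from an earlier paper.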
# [3] = as §1; type: ADME; remark: listed apart in the source
# Summary of the method: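 Stability in pH 7 buffer, with decomposition followed by HPLC and the half-life taken from it.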
# L1210 [4] = experiment: percent synthesis of protein in L1210 cells when incubated with the compound for 30 min using [3H]L-Leu as radioligand at 50 uM conc.; type: functional, Mus musculus
# Summary of the method: (§2)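 Protein synthesis in L1210 suspension cultures preincubated with agent for 30 min or 18 h. [4,5-3H]-L-leucine was then added, and incorporation into protein was sampled hourly over 4 h. Values are 4-h incorporation as % of untreated control.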
# L1210 [5] = experiment: percent synthesis of DNA in L1210 cells when incubated with the compound for 30 min using […] as radioligand at 100 uM conc.; type: functional, Mus musculus
# Summary of the method: (§3)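 DNA synthesis in L1210 suspension cultures preincubated with agent for 30 min or 18 h. [3H]dThd was then added to the medium, and incorporation into DNA was sampled at 1-h intervals over 4 h. Values are for the 4-h labelling period, as % of untreated control.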
# L1210 [6] = experiment: Number of cells present measured with the Coulter counter at 100 uM conc.; type: functional, Mus musculus
# Summary of the method: (§4)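 L1210 suspension cultures with agent for 30 min or 18 h, then a further 4 h with radiolabelled precursor. Cells were counted by Coulter counter and expressed as R, the count relative to the initial cell number (R = 1.0). R < 1.0 means a fall below the starting number; R > 1.0 means proliferation.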
# L1210 [7] = experiment: percent synthesis of DNA in L1210 cells when incubated with the compound for 30 min using […] as radioligand at 50 uM conc.; type: functional, Mus musculus; summary of the method: as §3
# L1210 [8] = experiment: percent synthesis of RNA in L1210 cells when incubated with compound for 18 hr using […] as radioligand at 25 uM conc.; type: functional, Mus musculus
# Summary of the method: (§5)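 RNA synthesis in L1210 suspension cultures preincubated with agent for 30 min or 18 h. [5-3H]Urd was then added, and incorporation into RNA was sampled hourly over 4 h. Values are 4-h incorporation as % of untreated control.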
# L1210 [9] = experiment: Number of cells present measured with the Coulter counter at 50 uM conc.; type: functional, Mus musculus; summary of the method: as §4
# L1210 [10] = experiment: percent synthesis of protein in L1210 cells when incubated with the compound for 18 h uusing [3H]L-Leu as radioligand at 50 uM conc.; type: functional, Mus musculus; summary of the method: as §2
# L1210 [11] = experiment: percent synthesis of RNA in L1210 cells when incubated with compound for 30 min using […] as radioligand at 100 uM conc.; type: functional, Mus musculus; summary of the method: as §5
# L1210 [12] = experiment: Size distribution of cells at 100 uM conc.; type: functional, Mus musculus
# Summary of the method: (§6)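 L1210 suspension cultures with agent for 30 min or 18 h, then a 4-h labelling period. Size distribution was measured on a Model ZH Coulter Counter. The value is the instrument setting at the peak of cell size; higher settings mean larger cells.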
# L1210 [13] = experiment: percent synthesis of RNA in L1210 cells when incubated with compound for 30 min using [3H]dThd as radioligand at 50 uM conc.; type: functional, Mus musculus; details: in the assay text read “[5-3H]Urd” for “[3H]dThd”; summary of the method: as §5
# L1210 [14] = experiment: percent synthesis of DNA in L1210 cells when incubated with the compound for 18 h using […] as radioligand at 50 uM conc.; type: functional, Mus musculus; summary of the method: as §3
# L1210 [15] = experiment: percent synthesis of RNA in L1210 cells when incubated with compound for 18 hr using […] as radioligand at 50 uM conc.; type: functional, Mus musculus; summary of the method: as §5
# L1210 [16] = experiment: percent synthesis of DNA in L1210 cells when incubated with the compound for 18 h using […] as radioligand at 25 uM conc.; type: functional, Mus musculus; summary of the method: as §3
# L1210 [17] = experiment: Size distribution of cells at 25 uM conc.; type: functional, Mus musculus; summary of the method: as §6
# L1210 [18] = experiment: Number of cells present measured with the Coulter counter at 25 uM conc.; type: functional, Mus musculus; summary of the method: as §4
# L1210 [19] = experiment: Size distribution of cells at 50 uM conc.; type: functional, Mus musculus; summary of the method: as §6
compound,measurement,setting,value
CCN(N=O)C(=O)NCC1OC(n2cc(C)c(=O)[nH]c2=O)CC1O (stereo unspecified),IC50,HEp-2,> 87 µM
same,ILS at 200 mg/kg,Mus musculus,0%
same,IC50,L1210 [1],> 87 µM
same,half-life,[2],1140 min
Cc1cn(C2CC(O)C(C(=O)Nc3ccc(NC(=O)N(C)N=O)cc3)O2)c(=O)[nH]c1=O (stereo unspecified),IC50,HEp-2,46 µM
same,ILS at 200 mg/kg,Mus musculus,79%
same,IC50,L1210 [1],> 90 µM
same,half-life,[2],24 min
O=NN(CCCl)C(=O)N[C@H]1C(O)O[C@H](CO)[C@@H](O)[C@@H]1O (stereo partly specified) [CHLOROZOTOCIN],T1/2,[3],52.5 min
O=NN(CCCl)C(=O)NC1CCCCC1 [LOMUSTINE],Control,L1210 [4],79%
same,Control,L1210 [5],46% and 131%
same,Cell no,L1210 [6],1 and 0.42
same,Control,L1210 [7],75%
same,Control,L1210 [8],106% and 282%
same,Cell no,L1210 [9],1 and 0.53
same,Control,L1210 [10],584%
same,Control,L1210 [11],101% and 246%
same,Cell size,L1210 [12],65 and 85
same,Control,L1210 [13],121%
same,Control,L1210 [14],143%
same,Control,L1210 [15],393%
same,Control,L1210 [16],88% and 139%
same,Cell size,L1210 [17],67.5 and 90
same,Cell no,L1210 [18],1.02 and 0.48
same,Cell size,L1210 [19],62.5 and 90
CN(N=O)C(N)=O [N-METHYL-N-NITROSUREA],T1/2,[3],52.5 min
